Data taken from ChEMBL document CHEMBL4842335, “Discovery of penipanoid C-inspired 2-(3,4,5-trimethoxybenzoyl)quinazolin-4(3H)-one derivatives as potential anticancer agents by inhibiting cell proliferation and inducing apoptosis in hepatocellular carcinoma cells” (Eur J Med Chem, 2021).
Activity calls are given as the source filed them. The rule behind the calls is not given here.

What was measured:
HepG2 [1] = experiment: Induction of apoptosis in human HepG2 cells assessed as live cells at 3.2 uM incubated for 48 hrs by Annexin V and dead cell assay kit (reference value: 93.90%); format: functional
Summary of the method: (§1)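 HepG2 cells were grown in DMEM and exposed to 0, 0.8, 1.6 or 3.2 µM test agent or DMSO vehicle for 48 h. Apoptosis was then read on a Muse cell analyzer using an Annexin V & Dead Cell kit, which separates live, early apoptotic, late apoptotic and dead populations. The figure legend gives n = 3 with SEM.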

Bel-7402 [2] = experiment: Induction of cell cycle arrest in human Bel-7402 cells assessed as accumulation at S phase at 3.2 uM incubated for 48 hrs by flow cytometry (reference value: 28.48%); format: functional
HepG2 [3] = experiment: Induction of apoptosis in human HepG2 cells assessed as dead cells at 1.6 uM incubated for 48 hrs by Annexin V and dead cell assay kit (reference value: 0.55%); format: functional; summary of the method: as §1
Bel-7402 [4] = experiment: Induction of cell cycle arrest in human Bel-7402 cells assessed as accumulation at G1 phase at 1.6 uM incubated for 48 hrs by flow cytometry (reference value: 46.32%); format: functional
HepG2 [5] = experiment: Induction of apoptosis in human HepG2 cells assessed as live cells at 0.8 uM incubated for 48 hrs by Annexin V and dead cell assay kit (reference value: 93.90%); format: functional; summary of the method: as §1
L02 = experiment: Cytotoxicity against human L-O2 cells assessed as inhibition of proliferation incubated for 72 hrs by MTT assay; format: cell-based; settings: L02, 72 h
HepG2 [6] = experiment: Induction of cell cycle arrest in human HepG2 cells assessed as accumulation at S phase at 1.6 uM incubated for 48 hrs by flow cytometry (reference value: 28.23%); format: functional
Summary of the method: (§2)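 HepG2 treated 48 h with 0, 0.8 or 1.6 µM (DMSO control); phase distribution by flow cytometry using a cell cycle and apoptosis kit; mean with SD, n = 3.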

Bel-7402 [7] = experiment: Induction of cell cycle arrest in human Bel-7402 cells assessed as accumulation at G2/M phase at 1.6 uM incubated for 48 hrs by flow cytometry (reference value: 25.20%); format: functional
[8] = Selectivity index, ratio of IC50 for human LO2 cells to IC50 for human HepG2 cells; format: toxicity; settings: LO2 cells versus HepG2 cells, read-out: Selectivity Index
HepG2 [9] = experiment: Induction of cell cycle arrest in human HepG2 cells assessed as accumulation at G2/M phase at 0.8 uM incubated for 48 hrs by flow cytometry (reference value: 24.89%); format: functional; summary of the method: as §2
[10] = biological target: T1, Serine/threonine-protein kinase AKT (Homo sapiens) (UniProt P31751+Q9Y243+P31749); experiment: Inhibition of Akt phosphorylation in human HepG2 cells incubated for 48 hrs by Western blot analysis; format: cell-based; settings: dose 1.6-3.2 µM
Summary of the method: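 HepG2 treated 48 h with 0, 1.6 or 3.2 µM; lysates run on 12.5% SDS-PAGE, PVDF transfer, primary antibodies (AKT, p-AKT, ERK1/2, p-ERK1/2; 1:1000) overnight at 4 °C, HRP secondaries 1 h, chemiluminescence. Phosphorylation quantified relative to untreated control set to 1; SD, n = 3.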

HepG2 [11] = experiment: Induction of cell cycle arrest in human HepG2 cells assessed as accumulation at S phase at 0.8 uM incubated for 48 hrs by flow cytometry (reference value: 28.23%); format: functional; summary of the method: as §2
HepG2 [12] = experiment: Induction of cell cycle arrest in human HepG2 cells assessed as accumulation at G2/M phase at 1.6 uM incubated for 48 hrs by flow cytometry (reference value: 24.89%); format: functional; summary of the method: as §2
HepG2 [13] = experiment: Induction of apoptosis in human HepG2 cells assessed as live cells at 1.6 uM incubated for 48 hrs by Annexin V and dead cell assay kit (reference value: 93.90%); format: functional; summary of the method: as §1
HCT-116 = experiment: Cytotoxicity against human HCT116 cells assessed as inhibition of proliferation incubated for 72 hrs by MTT assay; format: functional, cell-based; settings: HCT-116, 72 h
Summary of the method: (§3)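 Cells plated at 3×10³/well, grown overnight in DMEM + 10% FBS, then exposed to compounds (DMSO stocks; 0.1% DMSO negative control) for 72 h at 37 °C. MTT (5 mg/mL in PBS, added at 10%) for 4 h, formazan dissolved in DMSO, A570 read. Inhibition = (Ac−As)/(Ac−Ab)×100; IC50 by calculator; ≥3 independent repeats.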

NCI-H1299 = experiment: Cytotoxicity against human NCI-H1299 cells assessed as inhibition of proliferation incubated for 72 hrs by MTT assay; format: functional, cell-based; settings: NCI-H1299, 72 h; summary of the method: as §3
Bel-7402 [14] = experiment: Induction of cell cycle arrest in human Bel-7402 cells assessed as accumulation at G2/M phase at 0.8 uM incubated for 48 hrs by flow cytometry (reference value: 25.20%); format: functional
[15] = biological target: T1, Serine/threonine-protein kinase AKT (Homo sapiens); experiment: Inhibition of Akt phosphorylation in human Bel-7402 cells incubated for 48 hrs by Western blot analysis; format: cell-based
Summary of the method: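 Bel-7402 exposed for 48 h to 0, 1.6 or 3.2 µM; cell extracts on 12.5% SDS-PAGE, transferred to PVDF, probed overnight at 4 °C with AKT, p-AKT, ERK1/2, p-ERK1/2 antibodies (1:1000), HRP secondary 1 h, chemiluminescent detection. Band levels normalised to control = 1; SD, n = 3.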

HepG2 [16] = experiment: Induction of cell cycle arrest in human HepG2 cells assessed as accumulation at G1 phase at 0.8 uM incubated for 48 hrs by flow cytometry (reference value: 46.88%); format: functional
HepG2 [17] = experiment: Inhibition of colony formation in human HepG2 cells at 1.6 to 3.2 uM measured after 10 days by crystal violet staining based assay relative to control; format: functional, cell-based; settings: dose 1.6-3.2 µM, time 10.0 day
Summary of the method: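 1000 cells/well seeded, attached overnight in DMEM + 10% FBS, then grown 10 days at 37 °C, 5% CO₂ with 0, 0.2, 0.4, 0.8, 1.6 or 3.2 µM. Fixed in 4% paraformaldehyde 15 min, stained 0.1% crystal violet 30 min, colonies counted; formation rate relative to solvent control.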

HepG2 [18] = experiment: Induction of apoptosis in human HepG2 cells assessed as late apoptotic cells at 1.6 uM incubated for 48 hrs by Annexin V and dead cell assay kit (reference value: 1%); format: functional; summary of the method: as §1
Bel-7402 [19] = experiment: Induction of cell cycle arrest in human Bel-7402 cells assessed as accumulation at G2/M phase at 3.2 uM incubated for 48 hrs by flow cytometry (reference value: 25.20%); format: functional
HepG2 [20] = experiment: Cytotoxicity against human HepG2 cells assessed as inhibition rate at 2.5 uM incubated for 72 hrs by MTT assay relative to control; format: functional
Summary of the method: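 HepG2 exposed to each compound at 2.5 µM-range single concentration for 72 h at 37 °C after overnight attachment in DMEM + 10% FBS; 0.1% DMSO control. MTT 4 h, DMSO solubilisation, A570; inhibition rate = (Ac−As)/(Ac−Ab)×100.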

Bel-7402 [21] = experiment: Cytotoxicity against human Bel-7402 cells assessed as inhibition of proliferation incubated for 72 hrs by MTT assay; format: functional, cell-based; settings: Bel-7402, 72 h; summary of the method: as §3

T1 sequence (P31749 whole entry, looked up): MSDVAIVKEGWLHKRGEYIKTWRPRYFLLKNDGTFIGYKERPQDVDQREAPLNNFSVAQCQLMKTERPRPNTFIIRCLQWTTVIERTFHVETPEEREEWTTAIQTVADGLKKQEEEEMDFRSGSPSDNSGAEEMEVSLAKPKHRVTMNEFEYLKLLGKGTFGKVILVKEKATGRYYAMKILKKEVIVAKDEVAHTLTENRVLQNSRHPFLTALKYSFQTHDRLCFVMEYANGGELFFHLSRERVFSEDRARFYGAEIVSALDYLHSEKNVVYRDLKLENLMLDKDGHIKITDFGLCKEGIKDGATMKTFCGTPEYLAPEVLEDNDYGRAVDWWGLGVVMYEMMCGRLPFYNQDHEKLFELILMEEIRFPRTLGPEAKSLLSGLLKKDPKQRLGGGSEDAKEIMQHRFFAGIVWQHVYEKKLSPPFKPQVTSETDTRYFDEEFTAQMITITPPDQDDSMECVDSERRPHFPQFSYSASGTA
T1 sequence (P31751 whole entry, looked up): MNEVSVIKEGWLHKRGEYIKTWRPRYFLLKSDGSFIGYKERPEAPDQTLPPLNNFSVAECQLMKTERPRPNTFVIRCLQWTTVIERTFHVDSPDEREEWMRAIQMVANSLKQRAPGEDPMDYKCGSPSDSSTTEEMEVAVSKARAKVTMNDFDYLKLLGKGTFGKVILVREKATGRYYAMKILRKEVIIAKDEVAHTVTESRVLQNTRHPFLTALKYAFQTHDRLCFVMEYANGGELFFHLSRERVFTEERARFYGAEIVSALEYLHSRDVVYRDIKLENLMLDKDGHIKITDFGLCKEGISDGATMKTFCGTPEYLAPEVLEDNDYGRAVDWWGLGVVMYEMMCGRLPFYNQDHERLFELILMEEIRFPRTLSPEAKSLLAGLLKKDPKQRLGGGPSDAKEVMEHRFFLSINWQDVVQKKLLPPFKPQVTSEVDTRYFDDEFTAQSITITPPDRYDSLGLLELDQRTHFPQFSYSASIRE
T1 sequence (Q9Y243 whole entry, looked up): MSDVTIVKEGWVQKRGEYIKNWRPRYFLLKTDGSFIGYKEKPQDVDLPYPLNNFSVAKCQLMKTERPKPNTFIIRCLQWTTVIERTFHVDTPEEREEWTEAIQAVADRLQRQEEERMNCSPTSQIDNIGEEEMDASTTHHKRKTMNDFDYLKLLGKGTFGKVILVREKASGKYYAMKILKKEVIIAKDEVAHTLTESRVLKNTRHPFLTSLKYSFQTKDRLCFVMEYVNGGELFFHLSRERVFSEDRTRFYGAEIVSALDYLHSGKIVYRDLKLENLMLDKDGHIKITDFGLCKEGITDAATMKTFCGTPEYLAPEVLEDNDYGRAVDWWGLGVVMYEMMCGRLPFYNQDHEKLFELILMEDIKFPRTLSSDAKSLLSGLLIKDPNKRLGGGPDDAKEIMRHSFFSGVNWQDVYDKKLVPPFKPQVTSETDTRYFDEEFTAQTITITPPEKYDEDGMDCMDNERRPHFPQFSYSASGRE

## COc1cc(C(=O)c2nc3ccccc3c(=O)[nH]2)cc(OC)c1OC
HepG2 [1]
  Activity: 53.2%
Bel-7402 [2]
  Activity: 32.14%
HepG2 [3]
  Activity: 0.95%
Bel-7402 [4]
  Activity: 33.07%
HepG2 [5]
  Activity: 91.75%
L02
  IC50: 6.01 µM
HepG2 [6]
  Activity: 35.65%
Bel-7402 [7]
  Activity: 32.43%
[8]
  selectivity ratio: 4.9
HepG2 [9]
  Activity: 28.73%
[10]
  inhibition: Dose-Dependent Effect
HepG2 [11]
  Activity: 33.43%
HepG2 [12]
  Activity: 35.18%
HepG2 [13]
  Activity: 80.65%
HCT-116
  IC50: 5.47 µM
NCI-H1299
  IC50: 13.9 µM
Bel-7402 [14]
  Activity: 27.69%
[15]
  inhibition: Dose-Dependent Effect
HepG2 [16]
  Activity: 37.84%
HepG2 [17]
  inhibition: Active
HepG2 [18]
  Activity: 6.7%
Bel-7402 [19]
  Activity: 41.71%
HepG2 [20]
  inhibition at 2.5 µM: 73%
Bel-7402 [21]
  IC50: 1.71 µM
